This is an account of results in article PMC7113734 (Antiviral Research, 2016).

Converted amounts (≈) assume the structure as drawn. Read-outs that look alike come from different tables or passages of the source.

Test [1] concerns drug-resistant HIV-1 strains. In words: Antiviral activity against drug-resistant HIV-1 strains in MT-4. As to conditions: for EC50: MT-4. It is filed as cell-based.
For test [2], the system named is HIV attachment to HeLa-CD4-LTR-β-gal cells. In words: Attachment inhibition assay. It is filed as cell-based, HIV-1. As to conditions: Human immunodeficiency virus 1, read-out: Attachment inhibition EC50 ± SD.
Test [3] relates to drug resistant clinical HIV isolates. In words: Antiviral activity against drug-resistant HIV-1 in PBMCs. It is filed as cell-based. To be noted: Human immunodeficiency virus 1, PBMC.
Test [4] relates to HIV strain 92US727. The test is described as follows: Cell-to-cell virus transmission assay in fresh human PBMCs. In kind it is cell-based, HIV-1. In a few lines:
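HIV-infected fresh human PBMCs treated 3 days with six concentrations of test compound. Passaged every 3 days for three passages at fixed compound concentration; 80% of culture volume replaced with fresh compound-containing medium and uninfected cells. Cell-free supernatants collected on sub-culture days for RT activity and extracellular p24 antigen. TCID50 per passage by endpoint dilution.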

For test [5], the system named is HIVIIIB. The test is described as follows: Cell-to-cell virus transmission assay in CEM-SS cells. It is filed as cell-based, HIV-1.
The test system of test [6] is HL2/3 cells expressing HIV-1 gp120 and gp41 fusing with HeLa-CD4-LTR-β-gal cells. In words: Fusion inhibition assay. To be noted: read-out: Fusion inhibition EC50 ± SD. It is filed as cell-based. Put shortly:
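HeLa-CD4-LTR-β-Gal cells incubated with test compound for 1 h at 37°C/5% CO2, then co-cultured 48 h with HL2/3 cells. Cells lysed and β-galactosidase expression measured by chemiluminescent Gal-Screen.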

With `Cc1cn([C@H]2C[C@H](N=[N+]=[N-])[C@@H](CO)O2)c(=O)[nH]c1=O` [AZT, reference compound], the EC50 in test [1] (Human immunodeficiency virus 1, read-out: Mean EC50 ± SD, positive control, AZT- and NNRTI-resistant, RT 4xAZT/L100I) came to 4 nM; in test [1] (Human immunodeficiency virus 1, read-out: Mean EC50 ± SD, positive control, AZT- and NNRTI-resistant, RT 4xAZT/Y181C), 7 nM; in test [1] (Human immunodeficiency virus 1, read-out: Mean EC50 ± SD, positive control, Atazanavir-resistant, PR I50L) it was 1.5 nM; in test [1] (Human immunodeficiency virus 1, read-out: Mean EC50 ± SD, positive control, Didanosine-resistant, RT L74V), 2 nM; in test [1] (Human immunodeficiency virus 1, read-out: Mean EC50 ± SD, positive control, Enfuviritide-resistant, Env V38A/N126K), 1.5 nM; in test [1] (Human immunodeficiency virus 1, read-out: Mean EC50 ± SD, positive control, Indinavir-, Ritonavir-resistant, PR I84V), 2.5 nM. Further, the EC50 in test [1] (Human immunodeficiency virus 1, read-out: Mean EC50 ± SD, positive control, Indinavir-, Ritonavir-resistant, PR V82A) stood at 3.5 nM; in test [1] (Human immunodeficiency virus 1, read-out: Mean EC50 ± SD, positive control, Indinavir-, Ritonavir-resistant, PR V82F/I84V) it was 2 nM; in test [1] (Human immunodeficiency virus 1, read-out: Mean EC50 ± SD, positive control, Lamivudine-resistant, RT M184V), 0.55 nM; in test [1] (Human immunodeficiency virus 1, read-out: Mean EC50 ± SD, positive control, NNRTI-resistant, RT K103N/Y181C) it was 2 nM; in test [1] (Human immunodeficiency virus 1, read-out: Mean EC50 ± SD, positive control, NNRTI-resistant, RT K103N), 0.9 nM; in test [1] (Human immunodeficiency virus 1, read-out: Mean EC50 ± SD, positive control, NNRTI-resistant, RT L100I) it was 0.65 nM. Moreover, the EC50 in test [1] (Human immunodeficiency virus 1, read-out: Mean EC50 ± SD, positive control, NNRTI-resistant, RT V106A) was found to be 2 nM; in test [1] (Human immunodeficiency virus 1, read-out: Mean EC50 ± SD, positive control, NNRTI-resistant, RT V108I), 1.5 nM; in test [1] (Human immunodeficiency virus 1, read-out: Mean EC50 ± SD, positive control, NNRTI-resistant, RT V179D) it was 1 nM; in test [1] (Human immunodeficiency virus 1, read-out: Mean EC50 ± SD, positive control, NNRTI-resistant, RT Y181C), 1 nM; in test [1] (Human immunodeficiency virus 1, read-out: Mean EC50 ± SD, positive control, NNRTI-resistant, RT Y188C), 1.5 nM; in test [1] (Human immunodeficiency virus 1, read-out: Mean EC50 ± SD, positive control, Raltegravir-resistant, IN Q148H/G140S), 2 nM. For the same compound, in test [1] (Human immunodeficiency virus 1, read-out: Mean EC50 ± SD, positive control, Saquinavir-resistant, PR G48V/L90M), the EC50 was 3.5 nM.
With `COc1cc(-c2ccc(/N=N/c3ccc4c(S(=O)(=O)O)cc(S(=O)(=O)O)c(N)c4c3O)c(OC)c2)ccc1/N=N/c1ccc2c(S(=O)(=O)O)cc(S(=O)(=O)O)c(N)c2c1O` [Chicago sky blue, reference compound], the EC50 in test [2] came out at 0.64 µg/mL (≈ 0.707 µM).
`Cc1ccnc2c1NC(=O)c1cccnc1N2C1CC1` [NVP, reference compound]: the EC50 in test [1] (Human immunodeficiency virus 1, read-out: Mean EC50 ± SD, positive control, AZT-resistant, RT 4xAZT (D67N/K70R/T215Y/K219Q)) was found to be 35 nM.
For `CC(C)c1nc(CN(C)C(=O)N[C@H](C(=O)N[C@@H](Cc2ccccc2)C[C@H](O)[C@H](Cc2ccccc2)NC(=O)OCc2cncs2)C(C)C)cs1` [RTV, reference compound], in test [1] ({}), the “Mean EC50 ± SD, positive control” value is on record as “RTV 0.06 ± 0.02 nM”.
Take `Cc1nnc(C(=O)NC(C)(C)c2nc(C(=O)NCc3ccc(F)cc3)c(O)c(=O)n2C)o1` [Raltegravir, reference compound]: the EC50 in test [3] (read-out: PBMC/HIV-1 EC50 ± SD, Multi-drug resistant AD. MDR) stood at 2980 ± 540 nM; in test [3] (read-out: PBMC/HIV-1 EC50 ± SD, Multi-drug resistant MDR769), 2370 ± 1510 nM; in test [3] (read-out: PBMC/HIV-1 EC50 ± SD, NNRTI-resistant A17R) it was 1990 ± 40 nM; in test [3] (read-out: PBMC/HIV-1 EC50 ± SD, NNRTI-resistant N119) it was 3540 ± 890 nM; in test [3] (read-out: PBMC/HIV-1 EC50 ± SD, PI-resistant 144-44), 3870 ± 3250 nM; in test [3] (read-out: PBMC/HIV-1 EC50 ± SD, PI-resistant 1002-60), 2970 ± 230 nM. The EC50 in test [3] (read-out: PBMC/HIV-1 EC50 ± SD, PI-resistant 1022-48) is 1320 ± 170 nM; in test [3] (read-out: PBMC/HIV-1 EC50 ± SD, PI-resistant 1026-60), 1770 ± 850 nM; in test [3] (read-out: PBMC/HIV-1 EC50 ± SD, PI-resistant 1064-52), 860 ± 490 nM; in test [3] (read-out: PBMC/HIV-1 EC50 ± SD, Wild Type 92US727), 10500 ± 12700 nM.
With `CC(C)(C)NC(=O)[C@@H]1C[C@@H]2CCCC[C@@H]2CN1C[C@@H](O)[C@H](Cc1ccccc1)NC(=O)[C@H](CC(N)=O)NC(=O)c1ccc2ccccc2n1` [Saquinavir, reference compound], the RT turned out to be 281 cpm in test [4] (Passage 1, 12.5 nM); 1394 cpm in test [4] (Passage 2, 12.5 nM); 7015 cpm in test [4] (Passage 3, 12.5 nM); 25 cpm in test [5] (Passage 1, 20 nM); 107 cpm in test [5] (Passage 2, 20 nM); 68 cpm in test [5] (Passage 3, 20 nM). Also, the TCID50/mL in test [4] (Passage 1, 12.5 nM) was 3.08 × 10^3 TCID50/mL; in test [4] (Passage 2, 12.5 nM), 8.30 × 10^3 TCID50/mL; in test [4] (Passage 3, 12.5 nM), 1.09 × 10^5 TCID50/mL; in test [5] (Passage 1, 20 nM), 0 TCID50/mL; in test [5] (Passage 2, 20 nM) it was 0 TCID50/mL; in test [5] (Passage 3, 20 nM), 0 TCID50/mL. The p24 was 971 pg/mL in test [4] (Passage 1, 12.5 nM); 3505 pg/mL in test [4] (Passage 2, 12.5 nM); 61,275 pg/mL in test [4] (Passage 3, 12.5 nM); 794 pg/mL in test [5] (Passage 1, 20 nM); 1589 pg/mL in test [5] (Passage 2, 20 nM); 1085 pg/mL in test [5] (Passage 3, 20 nM).
Regarding enfuvirtide [reference compound], the EC50 in test [6] was found to be 80 nM.
